Rows were chosen to be rich in hits. Some 1.7% of all compounds tested hit in one or more screens of this group.
Scp-1 inhibitor – inhibitors of human Scp-1 phosphatase; Q9GZU7; AID 493091; 340,000 compounds, 0.88% hits; Recombinant Scp1, phosphopeptide, malachite green phosphate absorbance; inhibition, % at 20 µM;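 active = inhibition above about 50% at 20 µM, limit read from the data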;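 also: plate controls were DMSO wells with enzyme for no effect and wells lacking enzyme for full effect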
Target sequence (Q9GZU7 76-261 limits assumed): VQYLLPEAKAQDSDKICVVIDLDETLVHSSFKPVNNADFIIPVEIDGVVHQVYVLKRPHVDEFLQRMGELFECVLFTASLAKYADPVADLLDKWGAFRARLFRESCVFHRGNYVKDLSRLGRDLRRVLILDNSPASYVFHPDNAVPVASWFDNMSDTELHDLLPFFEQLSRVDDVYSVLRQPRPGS
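System: truncated SCP-1 phosphatase (76-261aa); medium: Tris acetate buffer pH 5.5 with MgCl2 and Tween-20; incubation: 45 min room-temperature reaction, 5 min colour, 30 min stabiliser; compound: single 20 µM dose, 1% DMSO; reagent: Phosphorylated 17-residue peptide substrate; read-out: % inhibition at 20 µM; technique: colorimetric free-phosphate detection, absorbance 630 nm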
LMPTP block – blocks human LMPTP phosphatase; inhibition, % at 20 µM; P24666; 360,000 compounds, 0.22% hits; recombinant LMPTP-A, OMFP fluorogenic substrate, fluorescence intensity; AID 651560;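 active = compounds that cut the enzyme signal by at least half of the control window in the single-dose screen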;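 also: plate controls were DMSO wells with enzyme plus substrate for no effect and substrate without enzyme for full effect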
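Test system – LMPTP-A enzyme · Amount – LMPTP-A at 0.625 nM final in the reaction · Buffer or medium – Bis-Tris pH 6.0, DTT, detergent · Reagent – OMFP 400 µM · Doses – single 20 µM dose · Schedule – reaction 50 min, room temperature, dark · Detection – fluorescence intensity of OMFP turnover product · Evaluation – percent inhibition versus substrate-only and uninhibited controls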
SUMO1 PPI mod – alters human SUMO1 binding to SIM partners; inhibition, % at 20 µM; AID 602429; 360,000 compounds, 0.33% hits; SUMO1 binding to a labelled peptide, TR-FRET, 1 h; in the data active = inhibition above about 37%
DNMT1 block – blocks human DNA methyltransferase DNMT1; P26358; inhibition (reported as % activation of signal), % at 10 µM; DNMT1 molecular beacon, Hinp1I cleavage, fluorescence; AID 588458; 360,000 compounds, 0.83% hits; in the data active = inhibition above about 50%
STEP block – STEP (human) phosphatase inhibition; P54829; recombinant STEP, OMFP fluorogenic substrate, fluorescence; inhibition, % at 20 µM; 360,000 compounds, 0.25% hits; AID 588621;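 active = inhibition at 20 µM, scaled per plate between control wells, above about 37%, limit read from the data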;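 also: 0% = DMSO with enzyme and substrate and 100% = substrate only without enzyme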
Target sequence (P54829 whole entry, looked up): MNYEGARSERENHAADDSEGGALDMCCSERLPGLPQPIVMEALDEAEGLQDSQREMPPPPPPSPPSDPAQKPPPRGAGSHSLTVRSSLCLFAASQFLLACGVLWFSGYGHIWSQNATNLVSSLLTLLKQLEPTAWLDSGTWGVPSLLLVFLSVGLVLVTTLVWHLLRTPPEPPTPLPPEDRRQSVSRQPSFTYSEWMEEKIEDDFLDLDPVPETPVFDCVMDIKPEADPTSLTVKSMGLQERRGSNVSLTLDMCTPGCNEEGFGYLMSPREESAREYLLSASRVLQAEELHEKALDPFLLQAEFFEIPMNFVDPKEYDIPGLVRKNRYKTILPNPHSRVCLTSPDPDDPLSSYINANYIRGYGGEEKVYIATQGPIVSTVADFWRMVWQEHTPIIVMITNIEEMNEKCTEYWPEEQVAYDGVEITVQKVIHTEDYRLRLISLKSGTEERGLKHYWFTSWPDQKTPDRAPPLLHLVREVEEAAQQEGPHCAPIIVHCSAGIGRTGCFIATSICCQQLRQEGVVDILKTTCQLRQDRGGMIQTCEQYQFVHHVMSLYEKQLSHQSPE
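Assay system: isolated STEP enzyme. Buffer or medium: pH 6.0 Bis-Tris with DTT and Tween 20. Also added: fluorogenic phosphatase substrate OMFP at 25 µM final. Dosing: 20 µM, 1% DMSO. Timing: 20 min reaction, room temperature, in the dark. Measured by: fluorescence intensity, excitation 480 nm, emission 540 nm. Evaluation: normalized % inhibition.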
Scp1 confirm – confirmation of human Scp-1 phosphatase inhibitors; recombinant SCP-1 catalytic domain, phosphate release, malachite green absorbance; 2,500 compounds, 61% hits; shares compounds with Scp-1 inhibitor; AID 540281; inhibition, % at 20 µM;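 also: plate controls were DMSO with enzyme for no effect and buffer wells lacking enzyme for full effect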
MG interference – interferes with malachite green readout, flagging false Scp-1 hits; apparent inhibition (interference), % at 20 µM; shares compounds with Scp-1 inhibitor; 2,500 tested, under 10 active; Colorimetric interference counterscreen, malachite green absorbance 630 nm;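 also: compounds added after enzyme reaction finished so only phosphate colour detection is probed; plate controls were DMSO wells with completed Scp-1 reaction for no effect and substrate wells lacking enzyme for full effect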
Scp1 DSF – Scp-1 (human) binding by thermal shift | 1,500 compounds, 25% hits | AID 540329 | shares compounds with Scp-1 inhibitor | thermal shift relative to vanadate control, % at 40 µM | Recombinant SCP1, Sypro Orange thermal shift Tm;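 active = substances whose mean melting-temperature shift, as a percentage of the reference inhibitor's shift, reaches about 5.3%, limit read from the data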;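 also: 0% = Tm of DMSO wells and 100% = Tm with sodium orthovanadate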
* marks the source's active call; other numbers are inactive results; . = no result shown.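 The calls were made as follows, unless noted: active = inhibition of at least 30% at 20 µM; inactive = the rest.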

SMILES	Scp-1 inhibitor	LMPTP block	SUMO1 PPI mod	DNMT1 block	STEP block	Scp1 confirm	MG interference	others
CC(=O)c1c(C)[nH]c(C(=O)N(C)CC(=O)Nc2ccc(Cl)c(C(F)(F)F)c2)c1C	0.1	0.8	4.0	-1.4	-2.4	.	.
O=c1nc2cccc3c2=c(/c1=C(\O)c1ccccc1)c1ccccc1c3=O	72.3*	8.2	4.8	38.2	3.6	58.0*	-20.3	Scp1 DSF=3.3
Cc1ccc(CCN2CC(C(=O)NCCN(C)C)CC2=O)cc1 (centres undefined)	-5.7	-1.7	-2.4	1.4	-1.6	.	.
C=CCn1c(Cc2cccs2)nnc1SCC(=O)NCc1ccco1	53.0*	5.9	3.9	9.0	-0.9	47.2*	-22.7	Scp1 DSF=1.6
COc1cccc(NC(=O)CN(C)C(=O)CC2CCCCC2)c1	-6.6	0.9	-2.1	1.6	-0.3	.	.
O=C(Cn1ccc(NC(=O)OCc2ccccc2)nc1=O)NCc1ccc2[nH]ccc2c1	4.0	1.2	-6.1	-1.8	-2.4	-1.2	0.1
CCc1ccc(NC(=O)CS(=O)CC(=O)Nc2ccc(F)cc2F)cc1 (centres undefined)	93.7*	6.2	-3.4	11.5	10.0	89.0*	-4.3	Scp1 DSF=-20.7
Cc1cc(C)n2nc(C(=O)OCC(=O)c3ccccc3Cl)nc2n1	-2.4	0.1	0.6	-2.4	1.5	.	.
O=C1/C(=C/c2c[nH]c3ccccc23)CCC/C1=C\c1c[nH]c2ccccc12	-46.7	2.8	-11.1	-30.2	-9.0	.	.
Cn1c(NC(=O)C2CC2)cc(=O)n(C)c1=O	-6.6	-0.3	-0.1	1.4	-3.0	.	.
O=C1NC(=S)N/C1=C\c1ccccc1OCc1ccc(C(=O)O)cc1	2.5	0.4	-8.0	3.3	2.8	.	.
COc1ccccc1C=NN=Cc1ccccc1OC	2.2	0.8	-6.7	6.2	1.4	.	.
Cc1ccccc1NC(=O)C(=O)NNC(=O)COc1ccc2ccccc2c1	51.6*	4.4	7.4	5.2	23.4	69.2*	-4.0	Scp1 DSF=-15.9
O=C(O)CN1C(=O)/C(=C\c2cc(Br)ccc2OCc2ccccc2F)SC1=S	2.0	4.5	16.2	22.2	5.5	.	.
CSc1ccc(/C=C2\C(=N)N3N=C(CC(=O)N4CCOCC4)SC3=NC2=O)cc1	19.5	-0.1	-0.9	0.7	-2.1	.	.
COc1ccc(/C=N/Nc2ncc(Br)cn2)c(OC)c1	57.3*	11.3	-5.8	19.6	15.4	37.5*	2.5	Scp1 DSF=-17.4
COc1ccc(NC(=O)c2cc(C)nc3ccccc23)cc1S(=O)(=O)N1CCOCC1	10.6	-0.1	-1.4	1.2	1.5	.	.
Cc1cc(C)n2cc(CSc3nnc(-c4ccccc4)o3)nc2n1	79.6*	-0.9	-2.5	3.0	0.4	-5.6	-12.6
Cc1ccc(NC(=O)COc2ccc(/C=N/NC(=O)CSCc3ccccc3)cc2)cc1	84.8*	0.1	-0.2	2.4	-0.8	70.0*	-14.0	Scp1 DSF=-5.0
O=C(Nc1ccc(N2CCOCC2)cc1N1CCOCC1)c1ccc(Br)cc1	4.0	-1.3	5.7	-3.7	-0.3	.	.
CCCc1cc(SCC(=O)Nc2c(C)n(C)n(-c3ccccc3)c2=O)n2c(nc3ccccc32)c1C#N	97.7*	.	.	.	.	84.4*	-8.2	Scp1 DSF=-5.3
COc1ccccc1-c1sc2cc3c(cc2c1C#CC1(O)CCCCC1)OCO3	55.6*	2.2	-1.6	-22.8	-1.8	-13.7	-19.7
O=C(Nc1cccc(Oc2ccccc2)c1)c1ccc(-n2cncn2)c2ccoc12	.	4.7	1.6	-26.7	-1.1	.	.
COc1cccc(NC(=O)CN(C)C(=O)Cn2c(=O)oc3ccccc32)c1	2.2	1.5	-1.0	2.6	-0.4	.	.
CC1NC(=O)c2ccccc2-n2c1nc1ccc(F)cc1c2=O (centres undefined)	.	0.5	-0.5	2.9	0.3	.	.
SMILES	Scp-1 inhibitor	LMPTP block	SUMO1 PPI mod	DNMT1 block	STEP block	Scp1 confirm	MG interference	others
O=C1CCCN1CC(O)CS(=O)(=O)Cc1ccc(Cl)cc1 (centres undefined)	-7.0	-1.7	2.3	0.7	-1.1	0.1	-3.0
CCCCCCN1C[C@@H](O)[C@H](n2cc(C3CC3)nn2)C[C@@H]1c1ccc(Cl)cc1	.	3.6	3.2	-6.1	4.2	.	.
COc1ccc(-c2cc3ccccc3oc2=O)cc1NC(=O)c1ccc([N+](=O)[O-])o1	2.2	10.6	-7.1	6.5	5.7	.	.
COc1ccc2[nH]c3nc(SCC(=O)NNC(=O)c4ccc(OC)c(OC)c4)nnc3c2c1	4.4	1.1	-4.5	-2.6	5.5	.	.
CCOC(=O)C(=O)Cc1cccnn1	74.7*	5.9	43.4*	66.3*	3.3	44.3*	-22.8	Scp1 DSF=12.2*
O=C(Cc1ccccc1)N/N=C/c1ccc(OCC(=O)Nc2ccccc2)cc1	82.4*	1.0	5.7	-3.8	-1.8	44.4*	-12.6	Scp1 DSF=-15.8
CCCn1c(=O)[nH]c(=O)c2c1nc(-c1ccccc1)n2CCN1CCOCC1	82.0*	-3.0	-3.5	6.9	8.1	93.5*	-5.7	Scp1 DSF=-20.9
O=C(Nc1cccc(NC(=O)C2CCCO2)c1)C1CCCO1 (centres undefined)	56.1*	-1.8	1.2	0.0	-1.7	-14.4	-13.4
CCOC(OCC)c1cc2ccccc2cn1	-3.6	-0.9	6.4	3.4	-2.7	.	.
O=C(O)c1ccccc1C(=O)NCC(O)COCC1CC=CCC1 (centres undefined)	-4.0	-1.1	-1.9	8.1	1.1	.	.
COc1ccccc1C(CNC(=O)CCNS(=O)(=O)c1ccc(Br)cc1)N1CCCC1 (centres undefined)	-4.9	-9.7	-165.1	-11.0	-0.9	.	.
Cc1csc(N/N=C/c2ccc([N+](=O)[O-])cc2)n1	-8.6	2.1	-27.1	-8.5	0.8	.	.
O=C(O)c1ccc(Oc2ccc(S(=O)(=O)c3ccc(C(=O)O)c(C(=O)O)c3)cc2)cc1	54.3*	-0.4	0.4	9.7	14.4	40.6*	-24.9	Scp1 DSF=-10.0
Fc1ccc2cnc(-c3ccccc3)c(-c3cc(C(F)(F)F)cc(C(F)(F)F)c3)c2c1	58.5*	3.7	9.4	22.9	3.1	22.1	-9.0
Cc1cc(C)c(C#N)c(Cl)n1	66.3*	-0.5	3.8	-0.1	-0.6	-24.6	-21.4
COc1ccc(-c2cnc3c(c2)C(=O)N([C@H](C)CO)C[C@@H](C)[C@@H](CN(C)C(=O)NC2CCCC2)O3)cc1	.	0.0	0.8	12.2	-1.8	.	.
S=c1[nH]nc(COc2ccccc2)n1-c1ccc(Cl)cc1	50.6*	0.4	4.2	4.3	-4.5	3.0	-10.4
